This is an account of results in PubChem BioAssay.

A number with no mark means an inactive call. Results filed as inconclusive are left out. Calls of active or inactive are those of the source.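 Rule for the calls, unless noted: active = RAM network inhibition above 8.4% in each of two replicates, 3 SD over the compound average; inconclusive = above 8.4% inhibition in only one replicate; inactive = 8.4% inhibition or less in each replicate.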

A short description of test [1]: S. cerevisiae growth inhibition in permissive medium (OD615), pilot counter-assay for S. cerevisiae lifespan shortening project, permissive growth control (AID 705;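 active = growth inhibition above 25% in both replicates, a cutoff set 3 SD above the mean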). The conditions noted are these: OD615, 24 h, at 10 µM, active compounds read high. The essentials:
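System: Engineered DeaD yeast | Buffer or medium: SC raffinose/galactose permissive medium | Doses: 10 µM single dose, 0.25% DMSO | Times: 24 h exposure, 30 °C | Measured by: OD615 turbidity read | Read-out: Yeast growth inhibition indicated by reduced 24 h OD615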

Test [2] can be described thus: S. cerevisiae growth inhibition in restrictive medium, OD615, pilot screen, restrictive growth control, yeast lifespan reduction project (AID 706;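 active = growth inhibition above a set limit, 3 SD over mean compound inhibition, in both replicates, cut at about 43% in these data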;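 note: modified DeaD lifespan yeast strain shifted to restrictive glucose medium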). The note with it: OD615, 48 h, at 10 µM, active compounds read high. The essentials:
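Assay system: engineered S. cerevisiae DeaD strain; Buffer or medium: CSMM-D glucose medium; Dosing: 10 µM compound, 0.25% DMSO; Times: cell pre-growth 4 h, compound exposure 48 h, 30 °C; Detection: absorbance (optical density) measured at 615 nm.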

Test [3] in a line: doxorubicin toxicity protection in MRP-1 cells – H69AR cells, CellTiter-Glo, duplicate, MRP-1 activator project, pilot screen (AID 807;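 active = viability increase at or above a cutoff of the median across tested compounds plus 3 SD, cut at about 8.5% in these data, passing the limit was not always enough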;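 note: compound pretreatment 18-22 h then 72 h combined with doxorubicin; 0% = doxorubicin alone and 100% = vehicle without doxorubicin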). The note with it: H69AR viability with doxorubicin, CellTiter-Glo luminescence; at 10 µM; active compounds read high. On the technique in general: ATP-based viability assays read luminescence as a measure of living cells.
Test [4] in a line: viability of HCT116 without oncogenic beta-catenin – human colon tumor cells, pilot screen (AID 823;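 active = cell viability at or below a set limit in both duplicate runs, the limit being the all-compound median minus 4 SD, cut at about 23% in these data, passing the limit was not always enough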;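 note: 0% = wells killed by 20 µM Hyamine and 100% = untreated DMSO cell wells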). The note with it: HCT116 beta-catenin knockout viability, CellTiter-Glo, 60 h; at 10 µM; active compounds read low.
The nature of test [5]: viability of PTEN-null HCT116 cells – cell-based, HCT116 clonal line, CellTiter-Glo, pilot screen (AID 824;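 active = viability at or below 27.92% in each of two runs, the all-compound median minus 4 SD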;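 note: 0% = 20 µM Hyamine control and 100% = vehicle cell control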). The conditions noted are these: HCT116 PTEN-deleted viability, 60 h, at 10 µM, active compounds read low.
Test [6] is described as follows: RAM pathway blockade in budding yeast – dse1pr::URA3 reporter, 5-FOA selection, pilot screen (AID 869;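 active = inhibition over a set limit, the all-compound mean plus 3 SD, in both replicate runs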;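 note: 0% = DMSO wells with no growth and 100% = 10 µM 1-NA-PP1 with full growth; RAM network block rescues cells from 5-FOA so hits raise OD615 growth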). The conditions noted are these: S. cerevisiae dse1pr::URA3 5-FOA growth, OD615, 2 d; at 10 µM; active compounds read high; strain carries analog-sensitive mutant Cbk1 kinase.
Test [7] can be described thus: RAM signaling pathway blockade in yeast – S. cerevisiae, Pdr1DBD-CYC8 efflux-inhibited sensitized strain, primary screen (AID 1298).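 Note: 0% = DMSO untreated cells without growth and 100% = 10 µM 1-NA-PP1 full growth; higher means more yeast growth rescued from 5-FOA killing.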 The note with it: S. cerevisiae cbk1-as DSE1-URA3 strain, 5-FOA growth OD615, 2 d; at 50 µM; active compounds read high.

As for `COC(=O)c1cc(NC2c3ccccc3C(=O)N2c2cccnc2)cc(C(=O)OC)c1` (stereo unspecified), the figures for the growth inhibition in test [1] and in test [2] were -10.2% and 0.875%, respectively. Besides, the viability increase in test [3] was -4.6%. For the same compound, the results for the viability in test [4] and in test [5] were 90.6% and 91.4%, respectively. For the same compound, the inhibition in test [6] was 1.27%. Besides, the RAM network inhibition in test [7] was 6.35%.

On to `COc1cc2ccccc2cc1-c1nnc(COc2ccccc2)o1`, for which the growth inhibition in test [1] was -8.96%; in test [2], -14.4%. In addition, the viability increase in test [3] was -2.61%. For the same compound, the figures for the viability in test [4] and in test [5] were 98.2% and 83.4%, respectively. Besides, the inhibition in test [6] was 4%. For the same compound, the RAM network inhibition in test [7] was 2.39%.

For the compound `COc1ccc(C(=O)c2coc3ccc(O)c(CN4CCOCC4)c23)cc1`, the growth inhibition in test [1] was -5.46%; in test [2], -12%. Moreover, the viability increase in test [3] is -4.42%. Moreover, the viability in test [4] was 77.2%; in test [5] it was 80.3%. The inhibition in test [6] was 1.79%. Besides, in test [7], the RAM network inhibition is -1.13%.

Consider `C=CCn1cnc2scc(-c3ccccc3)c2c1=O`, for which the growth inhibition was 2.71% in test [1] and 10.9% in test [2]. For the same compound, the viability increase in test [3] was -1.68%. Also, the viability in test [4] is 93.6%; in test [5], 84.2%. Moreover, the inhibition in test [6] is 2.52%. The RAM network inhibition in test [7] is 0.21%.

With `CCCCn1nc(NC(=O)c2cccs2)c2cc3ccccc3nc21`, the growth inhibition in test [1] was -22.7%; in test [2] it was -8.93%. Further, the viability increase in test [3] was 1.45%. For the same compound, the viability in test [4] is 54.6%; in test [5], 48.3%. In addition, the inhibition in test [6] was 0.55%. Moreover, the RAM network inhibition in test [7] is 4.61%.

As for `Cc1cccc(-n2ncc3c(N(C)C4CCCCC4)ncnc32)c1`, the growth inhibition in test [1] was 4.55%; in test [2], 23%. Further, in test [3], the viability increase is 2.07%. The viability in test [4] was 84.7%; in test [5], 85.8%. Besides, the inhibition in test [6] is -1.19%. The RAM network inhibition in test [7] is 3.02%.

Consider `CCC(C)OC(=O)C1=C(C)NC(=O)NC1c1ccc(F)cc1` (stereo unspecified), for which the values for the growth inhibition in test [1] and in test [2] were -8.18% and -18.7%, respectively. Also, the viability increase in test [3] is -2.13%. Also, the viability is 97% in test [4] and 92.7% in test [5]. Moreover, the inhibition in test [6] was 1.36%. Moreover, the RAM network inhibition in test [7] is 2.77%.

Consider `CCOC(=O)c1ccc(NC(=O)C(C)N2C(=O)c3ccccc3C2=O)cc1` (stereo unspecified), for which the growth inhibition is -13.1% in test [1] and -21.9% in test [2]. Besides, in test [3], the viability increase is 0.15%. The values for the viability in test [4] and in test [5] were 104% and 100%, respectively. In test [6], the inhibition is 0.645%. The RAM network inhibition in test [7] was 4.7%.

As to `CC(NC(=O)c1ccco1)C(c1cccs1)N1CCN(c2ccccc2)CC1` (stereo unspecified), the results for the growth inhibition in test [1] and in test [2] were -5.64% and -18.3%, respectively. In test [3], the viability increase is -1.36%. Besides, the viability was 87.7% in test [4] and 81.2% in test [5]. Further, in test [6], the inhibition was 1.74%. Further, the RAM network inhibition in test [7] was 5.06%.

Turning to `CCCCCn1c(SC(C)C(C)=O)nc2c1c(=O)[nH]c(=O)n2C` (stereo unspecified), the growth inhibition in test [1] is -25.6%; in test [2] it was -33.8%. In test [3], the viability increase is -0.88%. Besides, the viability in test [4] was 94.4%; in test [5] it was 88%. Besides, the inhibition in test [6] was 2.36%. In addition, in test [7], the RAM network inhibition was 2.16%.

On to `COCCn1c(=O)[nH]c2cc(C(=O)NC3CCCCCC3)ccc2c1=O`, for which the results for the growth inhibition in test [1] and in test [2] were -17.4% and -10.9%, respectively. Also, the viability increase in test [3] was -3.33%. The viability in test [4] is 93.7%; in test [5] it was 87.6%. Also, in test [6], the inhibition is 6.66% (active). Also, the RAM network inhibition in test [7] was 4.43%.

With `O=C1c2ccccc2CCC1C(O)c1ccccn1` (stereo unspecified), the growth inhibition in test [1] is -8.87%; in test [2], -15.8%. The viability increase in test [3] was -3.89%. The viability was 95.5% in test [4] and 99.2% in test [5]. The inhibition in test [6] was 2.49%. In addition, the RAM network inhibition in test [7] is 1.24%.

Regarding `C=CCSC1=NC(N)=C(C#N)C2(CCCCC2)C1C(N)=O` (stereo unspecified), the results for the growth inhibition in test [1] and in test [2] were -4.98% and 2.22%, respectively. The viability increase in test [3] is -1.39%. Besides, the viability is 92.5% in test [4] and 96.6% in test [5]. In test [6], the inhibition was 0.77%. In test [7], the RAM network inhibition was 2.04%.

With `CC(C)c1nnc(NC(=O)CCN2C(=O)c3ccccc3C2=O)s1`, the growth inhibition was -11.7% in test [1] and -0.03% in test [2]. Also, the viability increase in test [3] was 0.32%. Moreover, the values for the viability in test [4] and in test [5] were 104% and 106%, respectively. Further, in test [6], the inhibition is 3.73%. The RAM network inhibition in test [7] was 5.82%.

Consider `CCOC(=O)C1=C(C)NC(=O)NC1c1cn(-c2ccccc2)nc1-c1cccs1` (stereo unspecified), for which the values for the growth inhibition in test [1] and in test [2] were -10.2% and -0.16%, respectively. Besides, the viability increase in test [3] was -0.43%. In addition, the values for the viability in test [4] and in test [5] were 75.2% and 72.2%, respectively. Further, the inhibition in test [6] was 1.46%. Further, the RAM network inhibition in test [7] is 3.87%.

As to `NC(=O)C1CCN(C(=O)CN(c2cccc(C(F)(F)F)c2)S(=O)(=O)c2ccccc2)CC1`, the growth inhibition in test [1] was -10.2%; in test [2] it was -14.5%. Also, the viability increase in test [3] was -1.48%. The values for the viability in test [4] and in test [5] were 99.7% and 94.7%, respectively. Also, in test [6], the inhibition is 2.27%. In test [7], the RAM network inhibition was 4.31%.

Turning to `CCOC(=O)N1CCN(C(=O)c2oc(=O)c3ccccc3c2-c2ccc(C)cc2)CC1`, the growth inhibition in test [1] is -8.36%; in test [2], -8.23%. In addition, the viability increase in test [3] was 1.15%. Also, the viability is 96.2% in test [4] and 102% in test [5]. In test [6], the inhibition is 1.23%. Also, the RAM network inhibition in test [7] is 3.87%.

Take `Cc1noc(C(=O)Nc2c(C)nn(Cc3ccccc3)c2C)c1Cl`: the growth inhibition in test [1] is -7.73%; in test [2] it was 7.98%. Moreover, in test [3], the viability increase is 0.04%. The results for the viability in test [4] and in test [5] were 93.1% and 88.7%, respectively. Also, the inhibition in test [6] was 2.25%. The RAM network inhibition in test [7] was 3.63%.

What is called viability is a read-out of living cells in per cent, often relative to untreated cells. What is called inhibition is the change of the read-out against control, counted positive when it falls.
